A selection: hits, their analogues and other compounds. The true share with any hit is near 6.4%.
Tb MetRS inh: T. brucei MetRS inhibitors, primary screen, biochemical, luminescence; inhibition, % at 11.9 µM; purified T. brucei MetRS, ATP depletion, Kinase-Glo luminescence; hit rate 0.4% among 360,000; methionyl-tRNA synthetase (Trypanosoma brucei brucei);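 active means inhibition above a per-plate cutoff of the control wells' mean inhibition plus 3 SD, cut at about 5.5% in these data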;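 further: 0% = DMSO wells median and 100% = median of wells with control inhibitor compound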
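Test system – parasite MetRS enzyme · Reagent – substrates ATP, L-methionine and bulk Escherichia coli tRNA · Doses – 11.9 µM compound single dose, 0.9% DMSO · Times – 15 min enzyme-compound preincubation, 2 h reaction, 10 min detection, 25 °C · Signal – Kinase-Glo luminescence, ATP depletion format · Controls – DMSO-only wells as low control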
NR3A LBD binder: binders of NR3A ligand-binding domain, primary screen, biophysical, differential scanning fluorimetry, uHTS | Glutamate receptor ionotropic, NMDA 3A (GRIN3A) ligand-binding domain | NR3A LBD differential scanning fluorimetry, Tm shift; 0% = protein alone, 100% = glycine-bound protein | Tm shift relative to glycine control, % at 25 µM | hit rate 2.5% among 340,000 | AID 1259313, 2017;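 active means melting temperature shift of at least 10% of the positive control shift, at one fixed dose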
EBV gp42 block: Epstein-Barr virus gp42 inhibitors, primary screen, biochemical, uHTS, fluorescence polarization; Glycoprotein 42 (Epstein-Barr virus (strain AG876)), Q1HVG2; Fluorescence polarization binding assay, mP read-out; inhibition, % (tested at 21.74 µM); hit rate 0.42% among 220,000; AID 1085, 2008; in the data active means inhibition above about 50%
Target sequence (Q1HVG2 whole entry, looked up): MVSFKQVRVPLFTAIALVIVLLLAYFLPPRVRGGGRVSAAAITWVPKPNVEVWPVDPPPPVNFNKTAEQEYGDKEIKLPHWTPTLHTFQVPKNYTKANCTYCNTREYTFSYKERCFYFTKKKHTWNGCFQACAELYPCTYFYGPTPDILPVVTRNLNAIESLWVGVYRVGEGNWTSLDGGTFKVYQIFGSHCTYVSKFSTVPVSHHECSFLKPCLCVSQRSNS
WT yeast gro inh: growth inhibition of WT strain, primary screen, mitochondrial fusion inhibitor project, WT and mutant strains, chemical genetic; mitochondrial fusion phenotypic screen; inhibition, % at 10 µM; hit rate 2.1% among 190,000; in the data active means inhibition above about 58%; tested in S. cerevisiae
CHOP inh: inhibitors of CHOP promoter induction, primary screen, cell-based, unfolded protein response, luciferase reporter. hit rate 3.8% among 220,000. inhibition, % at 10 µM. CHO-K1 CHOP-promoter luciferase, tunicamycin-induced, 15-18 h;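 active means compounds that reduced the stress-induced luciferase reporter signal by more than about 70% of percent inhibition, limit read from the data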;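 further: 0% = tunicamycin plus vehicle and 100% = wells without tunicamycin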
MPTP block: mitochondrial permeability transition pore inhibitors, primary screen, biochemical, isolated mouse mitochondria, absorbance. Ca2+ swelling absorbance, 30 min. inhibition, % at 10 µM. hit rate 1.4% among 360,000. AID 602449, 2012;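 active means inhibition of 50% or more, scaled per plate between neutral and stimulator controls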;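 further: 0% = DMSO wells given calcium and 100% = 1 mM EGTA wells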
MPTP counter: fluorescence retest of MPTP screen hits in isolated mitochondria, single concentration; shares compounds with MPTP block; membrane potential, Rhodamine 123 fluorescence; inhibition, % at 10 µM; hit rate 78% among 5,000; in the data active means inhibition above about 22%;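 further: 0% = DMSO vehicle and 100% = positive control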
MPTP swell DR: mitochondrial permeability transition pore inhibitors, dose response, biochemical, absorbance, uHTS hits; isolated mitochondria swelling; shares compounds with MPTP block; hit rate 58% among 780; IC50, µM; AID 651561, 2012; in the data active means IC50 below about 20 µM
MPTP counter DR: fluorescent counter-screen in isolated mitochondria, dose response, counter-screen for MPTP inhibitor project, biochemical, fluorescence, uHTS hits; shares compounds with MPTP block; isolated mitochondria counterscreen, fluorescence read-out; IC50, µM; hit rate 49% among 780; AID 651564, 2012; in the data active means IC50 below about 80 µM
* = called active by the depositor; i = inactive; nt = no result shown.

SMILES | Tb MetRS inh | NR3A LBD binder | EBV gp42 block | WT yeast gro inh | CHOP inh | MPTP block | MPTP counter | others
CC1=C([N+](=O)[O-])C(c2cccc(Br)c2)C2=C(N1)c1ccccc1C2=O (stereo not given) | -1 | 4 | 0 | 15 | 29 | 85* | 58*
Cc1c(C(=O)NCc2ccco2)oc2ccc(S(=O)(=O)N3CCC4(CC3)OCCO4)cc12 | 1 | 1 | -1 | -7 | 23 | 2 | nt
COc1ccccc1C1(O)CCN(CC(=O)Nc2nc(-c3ccccc3)cs2)CC1 | 1 | 0 | -12 | 21 | 35 | -2 | nt
CCOC(=O)c1cnc2c(C)cc(C)cc2c1NCCCN1CCOCC1 | -1 | 0 | nt | nt | nt | 0 | nt
Cc1sc2ncn(CC(=O)NCC(=O)N3CCN(c4ccc(F)cc4)CC3)c(=O)c2c1C | 0 | -1 | nt | nt | nt | 1 | nt
O=C(CC1NCCc2ccccc21)Nc1ccc(Oc2ccccc2)cc1 (stereo not given) | 0 | -6 | 15 | 20 | 50 | 92* | -17 | MPTP swell DR=4.7*;MPTP counter DR=36*
Cc1csc2c(N3CCN(S(=O)(=O)c4ccc(Cl)cc4)CC3)ncnc12 | 0 | -1 | 2 | nt | 7 | 67* | 21*
CCCn1c(N)c(N(CCOC)C(=O)c2cc(S(=O)(=O)N3CCCCCC3)ccc2OC)c(=O)[nH]c1=O | -1 | -3 | nt | nt | nt | -1 | nt
Cc1ncc(CO)c(/C=N/NC(=S)Nc2cccc(Cl)c2)c1O | 1 | 27* | -11 | 16 | 52 | 78* | 79*
CC(C)(C)OC(=O)N1CCC(NC(=O)c2nc[nH]c2C(=O)NC2CCN(C(=O)OC(C)(C)C)CC2)CC1 | -1 | 1 | nt | nt | nt | 0 | nt
N#CC1=C(N)SC(N)=C(C#N)C1CCc1ccccc1 | -1 | 3 | -80 | 0 | 8 | 96* | 67*
N#C/C(=N\Nc1cccc(C(F)(F)F)c1)C(=O)c1csc(-c2cccnc2)n1 | 1 | 11* | 0 | nt | 7 | 84* | 61*
COc1ccc(N2CCc3c(C)nc4c(OC)cc(OC)cc4c32)c(OC)c1 | 0 | -1 | -15 | 51 | 48 | 64* | 72*
CSc1cccc(NC(=O)/C=C/c2ccc(Cl)cc2)c1 | 0 | 17* | -2 | 30 | 48 | 90* | 90*
O[C@@H](c1cc(C(F)(F)F)nc2c(C(F)(F)F)cccc12)[C@H]1CCCCN1 | -1 | 2 | nt | nt | nt | 97* | -21
Cc1ccc(CN2CCN(CC(=O)NCCCN3CCN(c4ccc(F)cc4)CC3)C2=O)cc1 | 0 | 2 | -9 | -11 | 73* | 56* | 12 | MPTP swell DR=14*;MPTP counter DR=18*
Cc1cccc(S(=O)(=O)Nc2ccc(S(=O)(=O)Nc3nccs3)cc2)c1 | 0 | -1 | nt | nt | nt | -2 | nt
Cc1ccc(S(=O)(=O)N2CCCCC2)cc1NC(=O)Cn1ncc(Cl)c(Cl)c1=O | 0 | 2 | nt | nt | nt | -2 | nt
O=C(OC(C(=O)NCc1cccs1)c1ccccn1)c1cccs1 (stereo not given) | -1 | -9 | 9 | -8 | 1 | 0 | nt
O=C1c2cccc3cccc(c23)C(=O)N1CC1CCN(CC(O)COc2ccc3ccccc3c2)CC1 (stereo not given) | 2 | -5 | nt | nt | nt | 89* | 99*
N=c1oc2cc(O)ccc2cc1C(=O)Nc1ccc(Br)cc1 | -1 | -2 | nt | nt | nt | 61* | 78*
CC1CCc2sc(C(=O)NNC(=S)NCC3CCCO3)cc2C1 (stereo not given) | 0 | 1 | nt | nt | nt | 2 | nt
O=C(Nc1ccc(F)c(Cl)c1)c1cccnc1 | -1 | 0 | nt | nt | nt | 1 | nt
O=C1NC(c2cc(Cl)cc([N+](=O)[O-])c2O)Nc2ccccc21 (stereo not given) | -1 | 14* | 8 | nt | 1 | 88* | 10 | MPTP swell DR=i;MPTP counter DR=11*
CC/C(=N\Nc1ccc([N+](=O)[O-])cc1)c1ccccc1 | 0 | -2 | -5 | 27 | 75* | 65* | 63*
SMILES | Tb MetRS inh | NR3A LBD binder | EBV gp42 block | WT yeast gro inh | CHOP inh | MPTP block | MPTP counter | others
O=C1NC2=C(C(=O)CCC2)C(c2ccccc2[N+](=O)[O-])N1 (stereo not given) | 0 | 1 | nt | nt | nt | 1 | nt
COc1ccc(NCc2nc3ccccc3n2C)cc1 | 0 | -3 | nt | nt | nt | 0 | nt
O=C(Nc1cc(-c2ccccc2)nn1C1CCCCC1)c1ccc(Cl)cc1 | 0 | -2 | nt | nt | nt | 64* | 97*
O=C1/C(=C\c2ccccn2)SC(=S)N1c1ccc(S(=O)(=O)Nc2nccs2)cc1 | -1 | 0 | -17 | nt | 28 | 70* | 48*
CCc1ccccc1NC(=O)c1ccc(CN2CCC(Cc3ccccc3)CC2)cc1 | 0 | 1 | -6 | 23 | 63 | 57* | -14
COc1ccc2sc(N(CCCN(C)C)C(=O)c3ccc(S(=O)(=O)N4CCc5ccccc5C4)cc3)nc2c1 | -1 | 1 | nt | nt | nt | 86* | -19
COc1ccc(/C=C2\N=C(c3ccc(C)cc3)OC2=O)cc1 | -1 | 2 | nt | nt | nt | -1 | nt
Cc1ccc(CN2CC(N3CC=CC3)CS2(=O)=O)cc1 (stereo not given) | -2 | nt | nt | nt | nt | 0 | nt
CCOC(=O)c1c(NC(=O)CSc2nc3ccccc3o2)sc(C(C)=O)c1C | 0 | 4 | -58 | -6 | 44 | 101* | 75*
CCCOc1ccc(CSc2nc3ccccc3[nH]2)cc1 | -1 | -5 | -13 | nt | 76* | 98* | 92*
COc1ccc([N+](=O)[O-])cc1NC(=O)Nc1cccc(Cl)c1 | 0 | 29* | -7 | 15 | 25 | 107* | 67*
Cc1ccc(OCC(=O)c2cc(C)n(Cc3cccs3)c2C)c([N+](=O)[O-])n1 | 0 | -2 | -11 | 9 | 59 | 76* | 67*
CCCCSCc1nc2nc(Cl)c(Cl)nc2[nH]1 | 0 | nt | nt | nt | nt | 72* | 83*
CCCCN(C(=O)c1ccccc1F)c1c(N)n(CCC)c(=O)[nH]c1=O | 0 | 0 | nt | nt | nt | -2 | nt
O=C(COC(=O)Cn1cnc2ccccc21)Nc1ccc2c(c1)OCCO2 | 0 | -7 | 0 | nt | -8 | -3 | nt
Cc1nc2ccc(NC(=O)c3ccc(Cl)c(S(=O)(=O)N(C)c4ccccc4)c3)cc2s1 | -1 | -2 | -148 | 2 | 55 | 74* | 69*
COCCn1c(C)cc(C(=O)CSc2nc(C)cc(C)c2C#N)c1C | 0 | -4 | -18 | -22 | 28 | 66* | 4 | MPTP swell DR=i;MPTP counter DR=58*
CCCCNS(=O)(=O)c1ccc2nc(SCC(=O)N3CC(C)OC(C)C3)[nH]c2c1 (stereo not given) | 0 | -1 | -6 | -1 | 30 | 0 | nt

Bioassay records as filed in PubChem BioAssay.
